The target of assay [1] is T1, Aminopeptidase N (Sus scrofa, UniProt P15145).
T1 sequence (P15145 whole entry): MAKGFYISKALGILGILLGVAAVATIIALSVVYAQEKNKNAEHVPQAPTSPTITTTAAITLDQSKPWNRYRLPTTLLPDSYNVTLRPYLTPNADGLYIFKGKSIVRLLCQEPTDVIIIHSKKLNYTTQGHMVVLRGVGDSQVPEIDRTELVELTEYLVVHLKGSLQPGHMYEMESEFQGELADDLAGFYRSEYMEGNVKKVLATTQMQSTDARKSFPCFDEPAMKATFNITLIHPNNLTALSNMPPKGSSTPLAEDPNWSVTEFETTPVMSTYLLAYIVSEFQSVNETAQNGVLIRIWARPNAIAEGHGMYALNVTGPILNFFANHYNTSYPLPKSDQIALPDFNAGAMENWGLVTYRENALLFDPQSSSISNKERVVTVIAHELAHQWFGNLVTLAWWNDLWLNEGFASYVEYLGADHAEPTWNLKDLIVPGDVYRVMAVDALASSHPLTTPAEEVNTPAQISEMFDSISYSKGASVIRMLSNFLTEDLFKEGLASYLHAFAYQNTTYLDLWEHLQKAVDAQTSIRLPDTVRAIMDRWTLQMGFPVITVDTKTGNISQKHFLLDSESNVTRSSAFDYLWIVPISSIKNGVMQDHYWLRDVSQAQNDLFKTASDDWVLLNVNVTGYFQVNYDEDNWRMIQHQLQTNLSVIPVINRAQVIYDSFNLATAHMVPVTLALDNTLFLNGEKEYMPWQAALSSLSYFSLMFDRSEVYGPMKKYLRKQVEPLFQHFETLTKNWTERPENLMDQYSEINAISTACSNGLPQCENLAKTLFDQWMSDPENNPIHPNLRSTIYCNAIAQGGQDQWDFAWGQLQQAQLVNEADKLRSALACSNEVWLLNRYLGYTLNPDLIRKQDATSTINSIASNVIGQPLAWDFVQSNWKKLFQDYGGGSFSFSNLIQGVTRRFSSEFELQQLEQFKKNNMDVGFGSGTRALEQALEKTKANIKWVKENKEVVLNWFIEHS
The experiment in a line: Inhibition of pig kidney aminopeptidase N using Leu-AMC as substrate.

The test system of assay [2] is PANC-1. The experiment in a line: Cytotoxicity against human PANC1 cells assessed as cell growth inhibition at 300 uM after 72 hrs by XTT assay relative to control. It is filed as functional. More on the design: scale not given: the % may be the effect or the level left. The procedure, abridged: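 PANC-1 cells cultured adherent in DMEM with 2 mM L-glutamine, 10% non-heat-inactivated FBS and penicillin–streptomycin at 37 °C, 5% CO2. Inhibitor (0–300 μM, 0.1 M NaOH stock diluted in medium) applied 72 h, with controls given matching 0.1 M NaOH. XTT incubation 4 h, A490 read, values normalised to untreated culture as percentage growth.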

The subject of assay [3] is HT-1080. The experiment in a line: Cytotoxicity against human HT1080 cells assessed as cell growth inhibition at 300 uM after 72 hrs by XTT assay relative to control. The assay is classed as functional. Set-up: scale not given: the % may be the effect or the level left. The procedure, abridged: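 HT-1080 cells kept adherent in DMEM plus 2 mM L-glutamine, 10% heat-inactivated FBS and penicillin–streptomycin at 37 °C, 5% CO2. Exposed 72 h to inhibitor (0–300 μM; 0.1 M NaOH stock diluted in medium), with vehicle controls given matching 0.1 M NaOH. XTT staining for 4 h, absorbance at 490 nm, expressed as percentage growth relative to untreated culture.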
In general terms: Tetrazolium dyes change colour on reduction, which living cells bring about.

In assay [4] the test system is HT-1080. Description: Cytotoxicity against human HT1080 cells assessed as cell growth inhibition after 72 hrs by XTT assay in the presence of TNFalpha relative to control. It is filed as functional. Set-up: scale not given: the % may be the effect or the level left. In a few lines: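 HT-1080 cells grown adherent in DMEM with 2 mM L-glutamine, 10% heat-inactivated FBS and penicillin–streptomycin at 37 °C, 5% CO2. Inhibitor (0–300 μM, from 0.1 M NaOH stock, diluted in medium) co-applied with TNF-α (0–30 μg/ml) for 72 h. Controls received matching 0.1 M NaOH. XTT added for 4 h, A490 read, normalised to untreated cells.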

A further assay has as its target Cytosol aminopeptidase (Homo sapiens, UniProt P28838). Description: Inhibition of leucine aminopeptidase.
Assay [5] has as its target Aminopeptidase N (Homo sapiens, UniProt P15144). Description: Inhibition of aminopeptidase N.
The test system of assay [6] is PANC-1. Description: Cytotoxicity against human PANC1 cells assessed as cell growth inhibition after 72 hrs by XTT assay. The assay is classed as functional. More on the design: scale not given: the % may be the effect or the level left. In a few lines: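 PANC-1 cells grown adherent in DMEM with 2 mM L-glutamine, 10% uninactivated FBS and 1% penicillin–streptomycin at 37 °C, 5% CO2. Treated 72 h with inhibitor (0–300 μM; stocks in 0.1 M NaOH, diluted in medium; vehicle controls), alone or with TNF-α (0–30 μg/ml). XTT added for 4 h; absorbance read at 490 nm and normalised to untreated cultures; mean ± one SD.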

Assay [7] relates to HT-1080. The experiment in a line: Cytotoxicity against human HT1080 cells assessed as cell growth inhibition after 72 hrs by XTT assay. It is filed as functional. More on the design: scale not given: the % may be the effect or the level left. The procedure, abridged: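 HT-1080 cells cultured adherent in DMEM with 2 mM L-glutamine, 10% heat-inactivated FBS and 1% penicillin–streptomycin at 37 °C, 5% CO2. Exposed 72 h to inhibitor (0–300 μM from 0.1 M NaOH stocks diluted in medium; NaOH vehicle controls), with or without TNF-α (0–30 μg/ml). XTT for 4 h, absorbance at 490 nm, growth expressed relative to untreated cells; mean ± one SD.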

Molecules are shown by their SMILES.

By IC50 is commonly meant the midpoint of a concentration-inhibition curve. In general, Ki refers to a measure of affinity in units of concentration, obtained from inhibition or displacement.

Chain of Cytosol aminopeptidase (P28838 whole entry): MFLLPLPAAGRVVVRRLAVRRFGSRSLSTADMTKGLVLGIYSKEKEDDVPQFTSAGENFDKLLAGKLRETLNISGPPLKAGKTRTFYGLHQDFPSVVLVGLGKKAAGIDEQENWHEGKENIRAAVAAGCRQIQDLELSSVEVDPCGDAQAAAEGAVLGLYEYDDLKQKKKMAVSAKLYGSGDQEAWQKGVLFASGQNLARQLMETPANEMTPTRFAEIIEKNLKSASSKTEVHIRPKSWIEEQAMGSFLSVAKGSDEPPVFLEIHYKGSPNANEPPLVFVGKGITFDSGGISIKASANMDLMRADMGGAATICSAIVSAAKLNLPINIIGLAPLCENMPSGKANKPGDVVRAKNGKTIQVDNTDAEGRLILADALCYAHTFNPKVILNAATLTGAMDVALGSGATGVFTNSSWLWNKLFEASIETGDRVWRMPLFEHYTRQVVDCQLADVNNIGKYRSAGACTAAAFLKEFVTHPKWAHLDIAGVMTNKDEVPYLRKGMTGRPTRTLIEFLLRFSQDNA
Chain of Aminopeptidase N (Homo sapiens, UniProt P15144) (P15144 whole entry): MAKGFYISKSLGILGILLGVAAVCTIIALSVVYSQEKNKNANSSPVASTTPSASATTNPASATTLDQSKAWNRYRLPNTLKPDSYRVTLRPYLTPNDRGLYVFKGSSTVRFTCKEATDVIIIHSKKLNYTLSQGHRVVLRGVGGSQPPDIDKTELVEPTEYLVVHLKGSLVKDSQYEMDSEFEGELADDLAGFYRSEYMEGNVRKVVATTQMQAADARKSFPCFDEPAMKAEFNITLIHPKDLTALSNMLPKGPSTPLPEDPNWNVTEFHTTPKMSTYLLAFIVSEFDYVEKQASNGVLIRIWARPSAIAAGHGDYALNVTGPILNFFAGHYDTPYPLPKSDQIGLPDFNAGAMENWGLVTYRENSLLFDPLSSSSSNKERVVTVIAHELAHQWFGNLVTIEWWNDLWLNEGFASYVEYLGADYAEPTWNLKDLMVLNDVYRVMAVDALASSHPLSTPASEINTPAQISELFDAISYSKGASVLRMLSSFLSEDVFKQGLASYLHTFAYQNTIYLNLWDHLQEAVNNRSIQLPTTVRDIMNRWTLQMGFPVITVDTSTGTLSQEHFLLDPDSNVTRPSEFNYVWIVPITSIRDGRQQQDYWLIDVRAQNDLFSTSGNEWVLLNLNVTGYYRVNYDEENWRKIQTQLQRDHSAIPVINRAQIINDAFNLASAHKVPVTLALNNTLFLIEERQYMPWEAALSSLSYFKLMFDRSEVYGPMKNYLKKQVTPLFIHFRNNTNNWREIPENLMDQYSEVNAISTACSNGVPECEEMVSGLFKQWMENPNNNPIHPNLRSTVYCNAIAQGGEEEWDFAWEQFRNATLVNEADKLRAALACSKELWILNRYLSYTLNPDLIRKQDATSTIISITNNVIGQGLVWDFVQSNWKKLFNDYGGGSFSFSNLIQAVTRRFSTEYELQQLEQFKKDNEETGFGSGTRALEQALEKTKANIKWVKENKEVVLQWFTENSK

On to `CCC(N)P(=O)(O)Oc1ccc(C)c(C)c1` (stereo unspecified), for which half-maximal inhibition against Aminopeptidase N [1] (IC50) required 3 µM.

Consider `CCC(N)P(=O)(O)Oc1ccc(C(C)(C)C)cc1` (stereo unspecified), for which, on Aminopeptidase N [1], the IC50 amounted to 1.1 µM. Besides, the Activity with PANC-1 [2] is recorded as 26%; in the assay with HT-1080 [3] it was 36%; with HT-1080 [4], 60%.

For the compound `CCCCC(N)P(=O)(O)Oc1ccc(C)cc1` (stereo unspecified), the IC50 at Aminopeptidase N [1] was found to be 1 µM.

Consider `CC(N)P(=O)(O)Oc1ccc(C(C)(C)C)cc1` (stereo unspecified), for which, on Aminopeptidase N [1], 8.2 µM corresponded to half-maximal inhibition (IC50).

`CCCCC(N)P(=O)(O)Oc1ccccc1` (stereo unspecified) returned an IC50 against Aminopeptidase N [1] of 5.6 µM.

Compound `CCc1ccc(OP(=O)(O)C(N)CCc2ccccc2)cc1` (stereo unspecified) displayed an IC50 against Aminopeptidase N [1] of 13 µM.

Compound `CCCC(N)P(=O)(O)O` (stereo unspecified) showed an IC50 against Aminopeptidase N [1] of 15 µM.

As for `CC(C)C(N)P(=O)(O)O` (stereo unspecified), the IC50 against Aminopeptidase N [1] was 104 µM.

`NC(Cc1ccccc1)P(=O)(O)Oc1ccccc1` (stereo unspecified) returned an IC50 against Aminopeptidase N [1] of 8.2 µM. Moreover, the Ki on Cytosol aminopeptidase came out at 0.42 µM; on Aminopeptidase N [5] it was 27.5 µM.

In the case of `CC(C)(C)c1ccc(OP(=O)(O)C(N)CCc2ccccc2)cc1` (stereo unspecified), the IC50 against Aminopeptidase N [1] turned out to be 1.9 µM.

`CCC(N)P(=O)(O)O` (stereo unspecified): the IC50 at Aminopeptidase N [1] came out at 50 µM.

Take `Cc1ccc(OP(=O)(O)C(N)CCc2ccccc2)cc1C` (stereo unspecified): the IC50 on Aminopeptidase N [1] is 2.2 µM.

Turning to `CC(C)C[C@H](NC(=O)[C@@H](O)[C@H](N)Cc1ccccc1)C(=O)O` [UBENIMEX], the Activity in the assay on PANC-1 [6] and in the assay on HT-1080 [7] was under 10% throughout.

Take `CC(C)C(N)P(=O)(O)Oc1ccccc1` (stereo unspecified): the IC50 against Aminopeptidase N [1] came to 14 µM.

For `NC(CCc1ccccc1)P(=O)(O)Oc1ccccc1` (stereo unspecified), the IC50 against Aminopeptidase N [1] worked out at 6.2 µM.

At Aminopeptidase N [1], `CCC(CC)C(N)P(=O)(O)Oc1ccccc1` (stereo unspecified) had an IC50 of over 100 µM.

`COc1ccc(OP(=O)(O)C(N)CCc2ccccc2)cc1` (stereo unspecified) had an IC50 against Aminopeptidase N [1] of 2.9 µM.

Compound `CCCCC(N)P(=O)(O)Oc1cc(C)ccc1C` (stereo unspecified) had a half-maximal inhibitory concentration (IC50) against Aminopeptidase N [1] of 200 µM.

Turning to `NC(c1ccccc1)P(=O)(O)O` (stereo unspecified) [AMINO(PHENYL)METHYLPHOSPHONIC ACID], the IC50 on Aminopeptidase N [1] worked out at 220 µM.

As to `CC(C)CC(N)P(=O)(O)Oc1ccccc1` (stereo unspecified), it took 9.3 µM to reach half-maximal inhibition at Aminopeptidase N [1] (IC50). In addition, the figures for the Ki on Cytosol aminopeptidase and at Aminopeptidase N [5] were 0.23 µM and 53 µM, respectively.

`CC(N)P(=O)(O)O` (stereo unspecified) came in with an IC50 at Aminopeptidase N [1] of 42 µM.

`Cc1ccc(C)c(OP(=O)(O)C(N)CCc2ccccc2)c1` (stereo unspecified) had an IC50 on Aminopeptidase N [1] of 15 µM.

The compound `CCC(N)P(=O)(O)Oc1ccc(C)cc1` (stereo unspecified) gave an IC50 at Aminopeptidase N [1] of 7 µM.

Regarding `Cc1cc(C)c(C)c(OP(=O)(O)C(N)CCc2ccccc2)c1` (stereo unspecified), the IC50 on Aminopeptidase N [1] amounted to 5 µM.

In turn, `CCCCCC(N)P(=O)(O)Oc1ccccc1` (stereo unspecified) returned an IC50 against Aminopeptidase N [1] of 4.8 µM.

Consider `Cc1cc(C)c(C)c(OP(=O)(O)C(C)N)c1` (stereo unspecified), for which the IC50 on Aminopeptidase N [1] came to 14 µM.

Consider `CC(C)(C)CC(C)(C)c1ccc(OP(=O)(O)C(N)CCc2ccccc2)cc1` (stereo unspecified), for which the 50% inhibitory concentration (IC50) against Aminopeptidase N [1] was 6.3 µM.

Turning to `CCC(N)P(=O)(O)Oc1cc(C)ccc1C` (stereo unspecified), half-maximal inhibition on Aminopeptidase N [1] (IC50) required 120 µM.

Consider `CCCCC(N)P(=O)(O)Oc1ccc(C(=O)O)cc1` (stereo unspecified), for which, at Aminopeptidase N [1], the midpoint of inhibition, the IC50, lay at 55 µM.

Regarding `CCCCCC(N)P(=O)(O)O` (stereo unspecified), 8.3 µM corresponded to half-maximal inhibition on Aminopeptidase N [1] (IC50).

On to `NC(c1ccccc1)P(=O)(O)Oc1ccccc1` (stereo unspecified), for which the IC50 on Aminopeptidase N [1] was 21 µM.

On Aminopeptidase N [1], `NC(Cc1ccccc1)P(=O)(O)O` (stereo unspecified) came in with an IC50 of 54 µM. The inhibitory constant (Ki) on Cytosol aminopeptidase was 0.42 µM; at Aminopeptidase N [5], 27.5 µM.

With `CCc1ccc(OP(=O)(O)C(C)N)cc1` (stereo unspecified), half-maximal inhibition against Aminopeptidase N [1] (IC50) was put at 8.3 µM.

`CC(C)c1ccc(OP(=O)(O)C(N)CCc2ccccc2)cc1` (stereo unspecified) gave an IC50 against Aminopeptidase N [1] of 0.5 µM.

In turn, `NC(CCc1ccccc1)P(=O)(O)Oc1ccc(C(=O)O)cc1` (stereo unspecified) gave an IC50 against Aminopeptidase N [1] of 22 µM.

As for `CCCCC(N)P(=O)(O)Oc1ccc(C)c(C)c1` (stereo unspecified), half-maximal inhibition at Aminopeptidase N [1] (IC50) required 1.4 µM.

Turning to `CCCCC(N)P(=O)(O)Oc1ccc(OC)cc1` (stereo unspecified), the IC50 against Aminopeptidase N [1] came out at 210 µM.

`CCC(N)P(=O)(O)Oc1ccc(C(=O)O)cc1` (stereo unspecified) displayed an IC50 on Aminopeptidase N [1] of 200 µM.

The compound `CCCCC(N)P(=O)(O)O` (stereo unspecified) displayed an IC50 against Aminopeptidase N [1] of 75 µM.

On Aminopeptidase N [1], `CC(C)CC(N)P(=O)(O)O` (stereo unspecified) showed an IC50 of 37 µM. This compound displayed a Ki at Aminopeptidase N [5] of 53 µM.

Source of the values: ChEMBL document CHEMBL1156227, “New aromatic monoesters of alpha-aminoaralkylphosphonic acids as inhibitors of aminopeptidase N/CD13” (Bioorg Med Chem, 2010).
